Published values pooled from the literature.
Target: Phosphorylase b kinase gamma catalytic chain, skeletal muscle/heart isoform (PHKG1, Homo sapiens, UniProt Q16816)

Cn1cncc1[C@@](O)(COc1ccc(C#N)cc1-c1ccc(OC(F)(F)F)cc1)c1ccc(C#N)cc1
remaining binding (cell-free assay, competition with immobilised ligand; 1 µM): 95%

COc1cc(Nc2ncc(F)c(Nc3ccc4c(n3)NC(=O)C(C)(C)O4)n2)cc(OC)c1OC
inhibition (binding; 10 µM): 29%

CC(C)(C)c1cc(C=C(C#N)C#N)cc(Br)c1O
remaining activity (enzyme activity, inhibitor; 0.5 µM): 96.7%

Cn1cc(-c2cccc(N3CCc4c(sc5c4CC(C)(C)C5)C3=O)c2CO)cc(Nc2ccncn2)c1=O
inhibition (enzyme activity, inhibitor; 1 µM): 6%

Cc1nn(C)cc1-c1nc2c(N3CCN(Cc4ccc(Cl)cc4)CC3)c(Cl)cnc2[nH]1
remaining binding (binding, competition with immobilised ligand; 1 µM): 100%

O=c1[nH]c2ccccc2n1C1CCN(Cc2ccc(-c3[nH]c4cc5ncnc5cc4nc3-c3ccccc3)cc2)CC1
remaining signal (cell-free assay; 0.5 µM): 106%

Cn1cc(-c2cc(F)cc(N3CCn4c(cc5c4CCCC5)C3=O)c2CO)cc(Nc2ccc(N3CCN(C4COC4)CC3)cn2)c1=O
inhibition (enzyme activity, inhibitor; 0.1 µM): 6%

COc1ncccc1-c1cnn2ccc(N3CCN(C(=O)OC(C)C)CC3)nc12
remaining binding (binding, competition with immobilised ligand; 1 µM): 100%

N#CC1(c2ccccn2)CCN(Cc2cc(C(=O)O)c(=O)n3ccccc23)CC1
remaining binding (cell-free assay, competition with immobilised ligand; 1 µM): 100%

Nc1ncc(-c2nc(N3CCOCC3)nc(N3CCOCC3)n2)c(C(F)F)n1
remaining binding (binding, competition with immobilised ligand; 10 µM): 94%
